Test results reported in ChEMBL document CHEMBL4831505, “Plant-Derived Cyclotides Modulate κ-Opioid Receptor Signaling” (J Nat Prod, 2021).
pEC50, pKi: −log10 of the molar value.

Experiments:
[1] = molecular target: T1, Kappa-type opioid receptor (Mus musculus, UniProt P33534); test: Agonist activity at mouse kappa opioid receptor […] assessed as beta-arrestin 2 recruitment using furimazine as a substrate preincubated for 5 mins followed by ligand addition measured for 35 mins by BRET assay; type: functional, HEK293, Cell membrane
[2] = molecular target: T1, Kappa-type opioid receptor; test: Positive allosteric modulator activity in mouse kappa opioid receptor stably expressed in HEK293 cell membrane assessed as inhibition of forskolin induced cAMP production by measuring dyn A1-13 EC50 incubated with dyn A1-13 alone measured after 30 mins by HTRF assay; type: functional, cell membranes
In short: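 HEK293 stably expressing mouse KOR (2000 cells/well), pretreated 30 min at 37 °C with T20K (0.03–10 μM) or none, then dyn A1–13 with 10 μM forskolin and 0.5 mM IBMX for 30 min at 37 °C. cAMP by HTRF (665/620 nm) after 1 h at room temperature. Triplicates; normalized to top dyn A1–13 concentration; three-parameter fit, slope 1.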

[3] = molecular target: T1, Kappa-type opioid receptor; test: Positive allosteric modulator activity in mouse kappa opioid receptor stably expressed in HEK293 cell membrane assessed as binding affinity of dyn A1-13 to orthosteric binding site incubated with dyn A1-13 alone for 90 mins by radioligand competition binding assay; type: cell membranes
[4] = molecular target: Kappa-type opioid receptor (Mus musculus) (UniProt P33534); test: Positive allosteric modulator activity in mouse kappa opioid receptor stably expressed in HEK293 cell membrane assessed as inhibition of forskolin induced cAMP production by measuring dyn A1-13 Emax incubated with dyn A1-13 alone measured after 30 mins by HTRF assay relative to control; type: functional, cell membranes; conditions: filed as positive allosteric modulator, dose 0.03 µM, time 60.0 min
In short: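 Stably transfected mouse KOR HEK293 cells were pretreated with modulator (0.03–10 μM) for 30 min at 37 °C. Dyn A1-13 or U50,488 plus forskolin (10 μM final) with IBMX were then added for a further 30 min at 37 °C. HTRF cAMP read at 665/620 nm. Normalised to the highest orthosteric agonist concentration; unconstrained three-parameter fit, slope 1; n = 4 (7 at 10 μM).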

CC[C@H](C)[C@H](NC(=O)[C@H](CCCNC(=N)N)NC(=O)[C@H](CCCNC(=N)N)NC(=O)[C@H](CC(C)C)NC(=O)[C@H](Cc1ccccc1)NC(=O)CNC(=O)CNC(=O)[C@@H](N)Cc1ccc(O)cc1)C(=O)N[C@@H](CCCNC(=N)N)C(=O)N1CCC[C@H]1C(=O)N[C@@H](CCCCN)C(=O)N[C@@H](CC(C)C)C(=O)N[C@@H](CCCCN)C(=O)O [ANALOG OF DYNORPHIN A]
pEC50 [1]: 6.80
pEC50 [2]: 8.17
pKi [3]: 9.52
Emax [4]: 100%
